ChEMBL document CHEMBL1121883, “1-(Naphthylalkyl)-1H-imidazole derivatives, a new class of anticonvulsant agents” (J Med Chem, 1981)
Values joined by “and” are separate entries in the source; they are usually repeats but may differ in a detail not shown here. Identical values can stand only once.

How the values were obtained:
[1] = (§1) Lethal dose was measured in mice after ip administration.; type: toxicity, organism-based; details: mouse, in vivo
Outline: (§2)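 Male Simonsen ICR-derived mice (16-24 g), groups of three, given compound ip in increasing doses within a behavioral screen. Deaths counted on day 5, and LD50 estimated from 5-day survival. Quantal data analysed by the Litchfield-Wilcoxon method.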

Mus musculus [2] = experiment: Compound was evaluated for anticonvulsant activity by maximal electroshock assay(MES) in mice after ip administration; 18-48; type: functional
Outline: (§3)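 Male Hilltop ICR-derived mice (19-30 g), groups of 8-10, dosed ip with compound or aqueous vehicle. After 15 min pretreatment, a transcorneal 60-Hz, 50 mA shock was given for 0.2 s. Just before the shock, each mouse was tested on a horizontal wire (10 s). Quantal data were analysed by Litchfield-Wilcoxon to give ED50 with 95% confidence limits.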

Mus musculus [3] = experiment: Dose of compound causing a neurological deficit in 50% of mice after ip administration; 57-91; type: functional
Outline: (§4)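 Traction test in male Hilltop ICR-derived mice (19-30 g, groups of 8-10) just before electroshock, 15 min after ip or 30 min after oral dosing. Mice placed on a 16-gauge, 65-cm copper wire 40 cm above the table; deficit scored as failure to stay on for 10 s. ND50 with 95% limits by Litchfield-Wilcoxon.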

Mus musculus [4] = experiment: Protective index is defined as ND50 (i.p.) divided by MES ED50(i.p.); type: functional
Outline: (§5)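 Ratio of ND50 from the wire traction test to MES ED50, both measured by the same route (ip or oral) in the same animals. Quantal dose-response data for each were evaluated by Litchfield-Wilcoxon.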

Mus musculus [5] = experiment: Anticonvulsant activity in mouse maximal electroshock assay following i.p. administration.; type: functional; details: ip; outline: as §3
Mus musculus [6] = experiment: Compound was evaluated for anticonvulsant activity by maximal electroshock assay(MES) in mice after ip administration; type: functional; outline: as §3
Mus musculus [7] = experiment: Dose of compound causing a neurological deficit in 50% of mice after ip administration; type: functional; outline: as §4
Mus musculus [8] = experiment: Dose causing a neurological deficit in 50% of mice after ip administration.; type: functional; outline: as §4
Mus musculus [9] = experiment: Protective index defined as ND50 (p.o.) divided by MES ED50(op); type: functional; outline: as §5
Rattus norvegicus [10] = experiment: Compound was evaluated for anticonvulsant activity by maximal electroshock assay(MES) in rat after po administration.
Mus musculus [11] = experiment: Compound was evaluated for anticonvulsant activity by maximal electroshock assay(MES) in mice after po administration.; type: functional
Outline: (§6)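 Male Hilltop ICR-derived mice (19-30 g), groups of 8-10, given compound or aqueous vehicle orally. The transcorneal 60-Hz shock (50 mA, 0.2 s) followed a 30 min pretreatment and a wire-hang neurological check (10 s). ED50 and 95% confidence limits were obtained from quantal data by the Litchfield-Wilcoxon method.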

Rattus norvegicus [12] = experiment: Dose of compound causing a neurological deficit in 50% of rat after po administration.
Mus musculus [13] = experiment: Dose causing a neurological deficit in 50% of mice following p.o. administration.; type: functional; outline: as §4
Rattus norvegicus [14] = experiment: Compound was evaluated for anticonvulsant activity by maximal electroshock assay(MES) in rat after po administration.; type: functional
Outline: (§7)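 Male Simonsen Sprague-Dawley-derived rats, 80-110 g, groups of 8-10, dosed with compound or aqueous vehicle; pretreatment 15 min after ip or 30 min after oral dosing. Transcorneal electroshock, 150 mA, 60 Hz, 0.2 s, given after the wire test. ED50 with 95% confidence limits from quantal data by Litchfield-Wilcoxon.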

Mus musculus [15] = experiment: Compound was evaluated for anticonvulsant activity by maximal electroshock assay(MES) in mice after po administration; 60-147; type: functional; outline: as §6
Rattus norvegicus [16] = experiment: Compound was evaluated for anticonvulsant activity by maximal electroshock assay(MES) in rat after ip administration; 2.9-19; type: functional
Mus musculus [17] = experiment: Compound was evaluated for anticonvulsant activity by maximal electroshock assay(MES) in mice after ip administration; 8-19; type: functional; outline: as §3
Mus musculus [18] = experiment: as §1; type: functional; outline: as §2
Rattus norvegicus [19] = experiment: Dose of compound causing a neurological deficit in 50% of rat after ip administration.; type: functional
Outline: (§8)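 Rats (Simonsen Sprague-Dawley-derived, 80-110 g, groups of 8-10) placed on a suspended 16-gauge, 65-cm copper wire just before electroshock. Deficit scored as inability to remain for 8 s. Pretreatment was 15 min ip or 30 min oral. Quantal data analysed by Litchfield-Wilcoxon to give ND50 with 95% limits.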

Mus musculus [20] = experiment: Dose of compound causing a neurological deficit in 50% of mice after ip administration; 66-92; type: functional; outline: as §4
Rattus norvegicus [21] = experiment: Compound was evaluated for anticonvulsant activity by maximal electroshock assay(MES) in rat after ip administration; 0.6-6.6; type: functional
Rattus norvegicus [22] = experiment: Compound was evaluated for anticonvulsant activity by maximal electroshock assay(MES) in rat after po administration; 13-39; type: functional; outline: as §7
Mus musculus [23] = experiment: Compound was evaluated for anticonvulsant activity by maximal electroshock assay(MES) in mice after ip administration; 11-18; type: functional; outline: as §3
Mus musculus [24] = experiment: Compound was evaluated for anticonvulsant activity by maximal electroshock assay(MES) in mice after po administration; 37-60; type: functional; outline: as §6
Rattus norvegicus [25] = experiment: Dose of compound causing a neurological deficit in 50% of rat after po administration.; type: functional; outline: as §8
Mus musculus [26] = experiment: Compound was evaluated for anticonvulsant activity by maximal electroshock assay(MES) in mice after ip administration; 31-39; type: functional; outline: as §3
Rattus norvegicus [27] = experiment: Compound was evaluated for anticonvulsant activity by maximal electroshock assay(MES) in rat after po administration; 30-125; type: functional; outline: as §7
Mus musculus [28] = experiment: Compound was evaluated for anticonvulsant activity by maximal electroshock assay(MES) in mice after po administration; 55-125; type: functional; outline: as §6
Rattus norvegicus [29] = experiment: Dose of compound causing a neurological deficit in 50% of rat after ip administration; 119-211; type: functional; outline: as §8
Mus musculus [30] = experiment: Dose of compound causing a neurological deficit in 50% of mice after ip administration; 80-115; type: functional; outline: as §4
Rattus norvegicus [31] = experiment: Compound was evaluated for anticonvulsant activity by maximal electroshock assay(MES) in rat after ip administration; 14-33; type: functional

Row | Compound | LD50 [1] [mg/kg] | PI (Mus musculus [4]) | ED50 (Mus musculus [5]) [mg/kg] | ND50 (Mus musculus [8]) [mg/kg] | PI (Mus musculus [9]) | ND50 (Mus musculus [13]) [mg/kg] | also measured
1 | O=C(Cn1ccnc1)c1cccc2ccccc12 | > 100 |  |  |  |  |  | 
2 | Cc1ccccc1OC(Cn1ccnc1)c1ccc2ccccc2c1.Cl (stereo not given) |  | 2.1 |  |  |  |  | ED50 (Mus musculus [2]): 33 mg/kg; ND50 (Mus musculus [3]): 70 mg/kg
3 | Cl.c1ccc2cc(C3(Cn4ccnc4)SCCCS3)ccc2c1 | > 100 | 1.4 | 65 |  |  |  | 
4 | C[S+]([O-])C(Cn1ccnc1)c1ccc2ccccc2c1.Cl (stereo not given) |  |  |  |  |  |  | ED50 (Mus musculus [6]): > 40 mg/kg; ND50 (Mus musculus [7]): >40 mg/kg
5 | CCSC(Cn1ccnc1)(SCC)c1ccc2ccccc2c1.Cl | > 100 | 2.2 |  | 78 |  |  | 
6 | Cl.c1ccc2cc(CCn3ccnc3)ccc2c1 | > 100 | 1.4 | 22 | 31 | >2.1 | >100 | ED50 (Rattus norvegicus [10]): 54 mg/kg; ED50 (Mus musculus [11]): 47 mg/kg; ND50 (Rattus norvegicus [12]): >100 mg/kg
7 | CS(=O)(=O)C(Cn1ccnc1)c1ccc2ccccc2c1.Cl (stereo not given) |  |  |  |  |  |  | ED50 (Mus musculus [6]): > 40 mg/kg; ND50 (Mus musculus [7]): >40 mg/kg
8 | Br.CCc1ccc2cc(C(=O)Cn3ccnc3)ccc2c1 |  | >8.1 |  | >100 | >1.2 | >100 | ED50 (Rattus norvegicus [14]): > 30 mg/kg; ED50 (Mus musculus [15]): 84 mg/kg; ED50 (Rattus norvegicus [16]): 5.5 mg/kg; ED50 (Mus musculus [17]): 12 mg/kg; LD50 (Mus musculus [18]): > 100 mg/kg; ND50 (Rattus norvegicus [19]): >100 mg/kg
9 | Cl.c1ccc2c(C3(Cn4ccnc4)SCCS3)cccc2c1 |  | 2.2 | 26 | 57 |  |  | 
10 | Cl.O=C(Cn1ccnc1)c1ccc2ccccc2c1 [NAFIMIDONE HYDROCHLORIDE] |  |  |  |  | >4.2 | >200 | ND50 (Mus musculus [20]): 83 mg/kg; ED50 (Rattus norvegicus [21]): 1.7 mg/kg; ED50 (Rattus norvegicus [22]): 26 mg/kg; ED50 (Mus musculus [23]): 15 mg/kg; ED50 (Mus musculus [24]): 48 mg/kg; LD50 (Mus musculus [18]): > 100 mg/kg; ND50 (Rattus norvegicus [25]): >100 mg/kg; ND50 (Rattus norvegicus [19]): >100 mg/kg
11 | OC(Cn1ccnc1)c1cccc2ccccc12 (stereo not given) | > 300 | 2.6 and 6.4 |  |  | >3.7 and >4.8 | >300 | ED50 (Mus musculus [26]): 34 mg/kg; ED50 (Rattus norvegicus [27]): 62 mg/kg; ED50 (Mus musculus [28]): 82 mg/kg; ND50 (Rattus norvegicus [29]): 153 mg/kg; ND50 (Mus musculus [30]): 89 mg/kg; ND50 (Rattus norvegicus [25]): >300 mg/kg; ED50 (Rattus norvegicus [31]): 24 mg/kg
12 | Cc1cc2cccc(C(=O)Cn3ccnc3)c2cc1C.Cl |  | >3.8 | 80 | >300 |  |  | 
13 | CCC1(c2ccccc2)C(=O)NC(=O)NC1=O [PHENOBARBITAL] | > 100 | 2 | 15 | 30 | 1.9 | 36 | ED50 (Mus musculus [11]): 19 mg/kg
14 | CC(C)SC(Cn1ccnc1)(SC(C)C)c1ccc2ccccc2c1.Cl |  | >1.2 | 86 | >100 |  |  | 
